Source: paper PMC7693203 (Epilepsia, 2020)
Where two headings read alike, the source gives them in different places. Marks after values point to notes of the source that are not given here.

Columns and labels:
[1] = system: CYP3A4/2C19; assay: clinical; conditions: human, in vivo, 750 mg
[2] = system: UGT2B7; conditions: in vitro; result in words; cited from earlier work
[3] = system: CYP3A4/2C19; conditions: result in words
[4] = biological target: T1, CYP3A4 (Homo sapiens, UniProt P08684); conditions: result in words
[5] = cited from earlier work
[6] = not given; remark: listed apart in the source
[7] = not given; remark: listed apart in the source
[8] = biological target: T2, CYP2C19 (Homo sapiens, UniProt P33261)
[9] = Other safety parameters for all six trials; format: in vivo, human; conditions: result in words
In short: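 Safety was assessed in open-label, fixed-sequence phase 1 trials in healthy volunteers and in randomized, double-blind, placebo-controlled phase 2 trials in epilepsy patients. Assessments covered treatment-emergent adverse events, clinical laboratory evaluations, vital signs, 12-lead ECGs, physical examinations and the C-SSRS questionnaire. The safety population comprised subjects given at least one dose. In CYP3A4 trials, volunteers also needed at least one postdose assessment.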

[10] = steady-state CBD, healthy volunteers; result in words; cited from earlier work
[11] = cited from earlier work; for Abdominal pain / Chromaturia / Diarrhea / Fatigue / Flatulence / Headache / Hepatic enzyme increased / Nausea / Somnolence: healthy volunteers
[12] = cited from earlier work; remark: listed apart in the source
[13] = biological target: T2, CYP2C19; conditions: human liver microsomes; result in words; cited from earlier work
[14] = biological target: T1, CYP3A4; assay: clinical; conditions: in vivo, 750 mg
[15] = trial 17028, healthy volunteers, N = 16
[16] = trial 1428, patients with epilepsy, N = 16
[17] = trial 1428, patients with epilepsy, N = 20
[18] = trial 17074, healthy volunteers, N = 16
[19] = trial 17075, healthy volunteers, N = 32
[20] = trial 1543, healthy volunteers, N = 77
[21] = trial 1543 groups 1 + 2 (DDI CLB), n = 27
[22] = trial 1543 groups 3 + 4 (DDI STP), n = 24
[23] = trial 1543 groups 5 + 6 (DDI VPA), n = 26
[24] = trial 1447, patients with epilepsy, N = 28
[25] = trial 1447, patients with epilepsy, N = 34

T1 sequence (P08684 whole entry): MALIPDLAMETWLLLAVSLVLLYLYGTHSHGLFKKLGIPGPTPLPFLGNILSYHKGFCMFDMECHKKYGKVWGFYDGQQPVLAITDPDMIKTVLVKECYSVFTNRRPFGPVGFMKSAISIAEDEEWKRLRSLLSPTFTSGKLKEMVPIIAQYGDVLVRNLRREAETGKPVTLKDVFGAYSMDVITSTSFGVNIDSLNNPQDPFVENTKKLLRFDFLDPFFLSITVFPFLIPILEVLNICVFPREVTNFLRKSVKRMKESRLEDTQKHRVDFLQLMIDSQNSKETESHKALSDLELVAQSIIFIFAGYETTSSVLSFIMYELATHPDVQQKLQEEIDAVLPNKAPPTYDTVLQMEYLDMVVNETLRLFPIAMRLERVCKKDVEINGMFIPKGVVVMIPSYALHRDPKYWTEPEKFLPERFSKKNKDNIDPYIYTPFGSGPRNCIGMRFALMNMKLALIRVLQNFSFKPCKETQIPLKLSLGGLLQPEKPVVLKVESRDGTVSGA
T2 sequence (P33261 whole entry): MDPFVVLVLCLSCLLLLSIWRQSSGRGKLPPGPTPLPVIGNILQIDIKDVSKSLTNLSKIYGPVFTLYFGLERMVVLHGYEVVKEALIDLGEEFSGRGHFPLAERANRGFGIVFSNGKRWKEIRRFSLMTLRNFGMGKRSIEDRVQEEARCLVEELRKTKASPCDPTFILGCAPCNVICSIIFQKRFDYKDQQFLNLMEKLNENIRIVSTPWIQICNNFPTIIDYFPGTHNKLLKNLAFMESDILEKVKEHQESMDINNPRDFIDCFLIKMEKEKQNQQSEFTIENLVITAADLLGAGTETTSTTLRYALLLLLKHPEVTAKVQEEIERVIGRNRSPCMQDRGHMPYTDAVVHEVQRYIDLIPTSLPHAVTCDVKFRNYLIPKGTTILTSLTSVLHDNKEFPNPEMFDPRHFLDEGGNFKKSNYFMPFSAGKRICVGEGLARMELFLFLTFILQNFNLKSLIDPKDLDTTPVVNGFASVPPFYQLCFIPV

Compound: C=C(C)[C@@H]1CCC(C)=C[C@H]1c1c(O)cc(CCCCC)cc1O [CBD, cannabidiol]
- half-life [1]: 32.5 h
- elevation in AST levels observed (trial 17028): four
- elevations in alanine aminotransferase levels observed (trial 17028): three
- AEs leading to withdrawal [15]: 2 (13) n (%)
- Abdominal pain [15]: 2 (13) n (%)
- Chromaturia [15]: 0 (0) n (%)
- Death [15]: 0 (0) n (%)
- Diarrhea [15]: 6 (38) n (%)
- Fatigue [15]: 3 (19) n (%)
- Flatulence [15]: 0 (0) n (%)
- Headache [15]: 4 (25) n (%)
- Hepatic enzyme increased [15]: 4 (25) n (%)
- Nausea [15]: 2 (13) n (%)
- Patient with at least 1 AE [15]: 15 (94) n (%)
- Serious AEs [15]: 0 (0) n (%)
- Severe AEs [15]: 0 (0) n (%)
- Somnolence [15]: 5 (31) n (%)
- healthy volunteers with elevations in transaminase levels reported as AEs (trial 17028, of 16): 25%
- healthy volunteers reporting AEs (trial 17028, of 16, CBD as multiple doses): 94%
- inhibition of UGT2B7 [2]: potently inhibits
- t ½ with concomitant RIF [3]: unaffected
- clearance with concomitant ITC [4]: unaffected
- effect of concomitant steady‐state ITC on exposure [4]: did not affect
- t ½ with concomitant ITC [4]: unaffected
- patients with epilepsy reporting AEs ([5]; trial 1428, of 20): 75%
- Abdominal pain [5, 16]: 1 (6) n (%)
- Chromaturia [5, 16]: 0 (0) n (%)
- Diarrhea [5, 16]: 6 (38) n (%)
- Fatigue [5, 16]: 1 (6) n (%)
- Flatulence [5, 16]: 0 (0) n (%)
- Headache [5, 16]: 1 (6) n (%)
- Hepatic enzyme increased [5, 16]: 0 (0) ^d n (%)
- Nausea [5, 16]: 3 (19) n (%)
- Somnolence [5, 16]: 2 (13) n (%)
- AEs leading to withdrawal [5, 17]: 1 (5) n (%)
- Death [5, 17]: 0 (0) n (%)
- Patient with at least 1 AE [5, 17]: 15 (75) n (%)
- Serious AEs [5, 17]: 1 (5) n (%)
- Severe AEs [5, 17]: 1 (5) n (%)
- AEs leading to withdrawal [6, 18]: 0 (0) n (%)
- Abdominal pain [6, 18]: 0 (0) n (%)
- Death [6, 18]: 0 (0) n (%)
- Diarrhea [6, 18]: 3 (19) n (%)
- Fatigue [6, 18]: 0 (0) n (%)
- Flatulence [6, 18]: 0 (0) n (%)
- Headache [6, 18]: 2 (13) n (%)
- Hepatic enzyme increased [6, 18]: 0 (0) n (%)
- Nausea [6, 18]: 4 (25) n (%)
- Patient with at least 1 AE [6, 18]: 16 (100) n (%)
- Serious AEs [6, 18]: 0 (0) n (%)
- Severe AEs [6, 18]: 0 (0) n (%)
- Somnolence [6, 18]: 4 (25) n (%)
- Chromaturia ([6]; trial 17074, healthy volunteers, N = 16, rifampicin coadministered): 13 (81) n (%)
- healthy volunteers reporting AEs ([6]; trial 17074, overall, 16 subjects, CBD as two single doses): 100%
- healthy volunteers reporting AEs ([6]; trial 17074, after CBD alone, during RIF treatment, or after CBD and RIF, of 16): 44%
- elevations in transaminase levels as AEs or laboratory evaluations ([6]; trial 17074, result in words): no reports
- AEs leading to withdrawal [7, 19]: 0 (0) n (%)
- Abdominal pain [7, 19]: 2 (6) n (%)
- Chromaturia [7, 19]: 0 (0) n (%)
- Death [7, 19]: 0 (0) n (%)
- Diarrhea [7, 19]: 3 (9) n (%)
- Fatigue [7, 19]: 2 (6) n (%)
- Flatulence [7, 19]: 0 (0) n (%)
- Headache [7, 19]: 6 (19) n (%)
- Hepatic enzyme increased [7, 19]: 0 (0) ^c n (%)
- Nausea [7, 19]: 2 (6) n (%)
- Patient with at least 1 AE [7, 19]: 20 (63) n (%)
- Serious AEs [7, 19]: 0 (0) n (%)
- Severe AEs [7, 19]: 0 (0) n (%)
- Somnolence [7, 19]: 3 (9) n (%)
- healthy volunteers reporting AEs ([7]; trial 17075, overall, 32 subjects, CBD as two single doses): 63%
- healthy volunteers reporting AEs ([7]; trial 17075 FLU arm, overall, of 16): 44%
- healthy volunteers reporting AEs ([7]; trial 17075 ITC arm, overall, of 16): 81%
- clearance with concomitant FLU ([8]; result in words): not affected
- t ½ with concomitant FLU ([8]; result in words): not affected
- increase in AUCtau with concomitant steady‐state FLU ([8]; single dose of CBD): 21%
- increase in C max with concomitant steady‐state FLU ([8]; single dose of CBD): 24%
- instances that met Hy’s law criteria for potential drug‐induced liver injury [9]: no instances
- suicidal ideation or behavior by C‐SSRS [9]: No suicidal ideation or behavior
- effect of concomitant STP on exposure [10]: no effect
- effect of concomitant VPA on exposure [10]: did not affect
- AEs leading to withdrawal [11, 20]: 6 (8) n (%)
- Death [11, 20]: 0 (0) n (%)
- Patient with at least 1 AE [11, 20]: 72 (94) n (%)
- Serious AEs [11, 20]: 0 (0) n (%)
- Severe AEs [11, 20]: 2 (3) n (%)
- subjects who experienced an AE of rash ([11]; trial 1543, of 77, early in the trial): 12%
- healthy volunteers who experienced an AE ([11]; trial 1543, of 77): 94%
- elevations in transaminase levels as AEs or laboratory evaluations ([11]; trial 1543, result in words): no reports
- Abdominal pain [11, 21]: 7 (26) n (%)
- Chromaturia [11, 21]: 0 (0) n (%)
- Diarrhea [11, 21]: 7 (26) n (%)
- Fatigue [11, 21]: 14 (52) n (%)
- Flatulence [11, 21]: 0 (0) n (%)
- Headache [11, 21]: 13 (48) n (%)
- Hepatic enzyme increased [11, 21]: 0 (0) n (%)
- Nausea [11, 21]: 8 (30) n (%)
- Somnolence [11, 21]: 5 (19) n (%)
- Abdominal pain [11, 22]: 7 (29) n (%)
- Chromaturia [11, 22]: 0 (0) n (%)
- Diarrhea [11, 22]: 13 (54) n (%)
- Fatigue [11, 22]: 8 (33) n (%)
- Flatulence [11, 22]: 6 (25) n (%)
- Headache [11, 22]: 9 (38) n (%)
- Hepatic enzyme increased [11, 22]: 0 (0) n (%)
- Nausea [11, 22]: 6 (25) n (%)
- Somnolence [11, 22]: 8 (33) n (%)
- Abdominal pain [11, 23]: 7 (27) n (%)
- Chromaturia [11, 23]: 0 (0) n (%)
- Diarrhea [11, 23]: 15 (58) n (%)
- Fatigue [11, 23]: 14 (54) n (%)
- Flatulence [11, 23]: 1 (4) n (%)
- Headache [11, 23]: 8 (31) n (%)
- Hepatic enzyme increased [11, 23]: 0 (0) n (%)
- Nausea [11, 23]: 8 (31) n (%)
- Somnolence [11, 23]: 7 (27) n (%)
- patients with epilepsy reporting AEs ([12]; trial 1447, of 34): 68%
- Abdominal pain [12, 24]: 0 (0) n (%)
- Chromaturia [12, 24]: 0 (0) n (%)
- Diarrhea [12, 24]: 16 (57) n (%)
- Fatigue [12, 24]: 3 (11) n (%)
- Flatulence [12, 24]: 0 (0) n (%)
- Headache [12, 24]: 0 (0) n (%)
- Hepatic enzyme increased [12, 24]: 0 (0) ^e n (%)
- Nausea [12, 24]: 4 (14) n (%)
- Somnolence [12, 24]: 1 (4) n (%)
- AEs leading to withdrawal [12, 25]: 2 (6) n (%)
- Death [12, 25]: 0 (0) n (%)
- Patient with at least 1 AE [12, 25]: 23 (68) n (%)
- Serious AEs [12, 25]: 2 (6) n (%)
- Severe AEs [12, 25]: 1 (3) n (%)
- elevations in transaminase levels reported as AEs ([12]; trial 1447): three
- inhibition of CYP2C19 [13]: potently inhibits
- half-life [14]: 56.8 h
